Experimental data published in ChEMBL document CHEMBL1141001, “Synthesis of trans-caffeate analogues and their bioactivities against HIV-1 integrase and cancer cell lines” (Bioorg Med Chem Lett, 2008).

Key:
[1] = target: Human immunodeficiency virus type 1 integrase (Human immunodeficiency virus 1, UniProt Q7ZJM1); test: Inhibition of HIV1 integrase by ELISA
How it was run: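 HIV-1 integrase activity was read out by ELISA, and inhibition was expressed as an IC50.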

[2] = system: MCF7; test: Cytotoxicity against human MCF7 cells by MTT assay; type: functional, cell-based
[3] = system: A549; test: Cytotoxicity against human A549 cells by MTT assay; type: functional, cell-based
[4] = Cytotoxicity against human BCG823 cells by MTT assay; type: functional, cell-based
[5] = system: BEL-7404 (Homo sapiens); test: Cytotoxicity against human BEL-7404 cells by MTT assay

Chain of Human immunodeficiency virus type 1 integrase (Q7ZJM1 whole entry): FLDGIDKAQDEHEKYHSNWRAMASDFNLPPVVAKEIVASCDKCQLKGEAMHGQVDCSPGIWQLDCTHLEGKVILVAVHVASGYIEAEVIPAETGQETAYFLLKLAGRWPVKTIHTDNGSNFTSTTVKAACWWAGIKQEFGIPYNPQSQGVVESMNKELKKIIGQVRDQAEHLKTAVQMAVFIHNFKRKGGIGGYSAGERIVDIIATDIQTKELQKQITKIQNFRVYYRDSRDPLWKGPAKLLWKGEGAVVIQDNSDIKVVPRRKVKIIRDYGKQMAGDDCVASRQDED

Row | Compound | IC50 [1] | IC50 [2] | IC50 [3] | IC50 [4] | IC50 [5]
1 | O=C(O)/C=C/c1cc(O)c(O)c([N+](=O)[O-])c1 | 26.8 µM | – | – | – | –
2 | O=C(O)/C=C/c1ccc(O)c(O)c1[N+](=O)[O-] | > 100 µM | – | – | – | –
3 | COc1cc(/C=C/C(=O)OC2CC3CCC2(C)C3(C)C)cc(Cl)c1O (stereo not drawn) | > 100 µM | – | – | – | –
4 | COc1cc(/C=C/C(=O)O)cc(Br)c1O | > 100 µM | – | – | – | –
5 | COc1c(O)ccc(/C=C/C(=O)O)c1[N+](=O)[O-] | > 100 µM | – | – | – | –
6 | COc1c(O)ccc(/C=C/C(=O)OCCc2ccccc2)c1[N+](=O)[O-] | > 100 µM | – | – | – | –
7 | COc1c(O)ccc(/C=C/C(=O)OC2CC3CCC2(C)C3(C)C)c1[N+](=O)[O-] (stereo not drawn) | > 100 µM | 62.3 µM | 21.1 µM | 32.1 µM | 6.6 µM
8 | COc1cc(/C=C/C(=O)O)cc([N+](=O)[O-])c1O | > 100 µM | – | – | – | –
9 | COc1cc(/C=C/C(=O)OCCc2ccccc2)cc([N+](=O)[O-])c1O | > 100 µM | > 300 µM | > 300 µM | > 300 µM | > 300 µM
10 | COc1cc(/C=C/C(=O)OC2CC3CCC2(C)C3(C)C)cc([N+](=O)[O-])c1O (stereo not drawn) | > 100 µM | – | – | – | –
11 | COc1cc(/C=C/C(=O)O)cc(Cl)c1O | > 100 µM | – | – | – | –
12 | COc1cc(/C=C/C(=O)OCCc2ccccc2)cc(Cl)c1O | > 100 µM | – | – | – | –
13 | COc1cc(/C=C/C(=O)OCCc2ccccc2)cc(Br)c1O | > 100 µM | > 300 µM | > 300 µM | > 300 µM | > 300 µM
14 | COc1cc(/C=C/C(=O)OC2CC3CCC2(C)C3(C)C)cc(Br)c1O (stereo not drawn) | > 100 µM | – | – | – | –
15 | O=C(/C=C/c1cc(O)c(O)c([N+](=O)[O-])c1)OCCc1ccccc1 | 25 µM | 12.3 µM | 11.4 µM | 22.9 µM | 59.7 µM
16 | O=C(/C=C/c1ccc(O)c(O)c1[N+](=O)[O-])OCCc1ccccc1 | > 100 µM | 28.8 µM | 8.7 µM | 27.8 µM | 10.2 µM
17 | CC1(C)C2CCC1(C)C(OC(=O)/C=C/c1ccc(O)c(O)c1[N+](=O)[O-])C2 (stereo not drawn) | 13.5 µM | 40.7 µM | 52.9 µM | 117 µM | 28.7 µM
18 | O=C(/C=C/c1ccc(O)c(O)c1)Oc1ccc2ccccc2c1 | > 100 µM | 12.8 µM | 50 µM | 59.8 µM | 58.1 µM
19 | CC1(C)C2CCC1(C)C(OC(=O)/C=C/c1ccc(O)c(O)c1)C2 (stereo not drawn) | 19.9 µM | > 300 µM | 19.5 µM | 101 µM | 28.2 µM
20 | CC1(C)C2CCC1(C)C(OC(=O)/C=C/c1cc(O)c(O)c([N+](=O)[O-])c1)C2 (stereo not drawn) | > 100 µM | – | – | – | –
21 | COc1cc(/C=C/C(=O)O)ccc1O [FERULATE] | > 100 µM | – | – | – | –

Continued, in another order:

Row | IC50 [1] | Compound | IC50 [2] | IC50 [3] | IC50 [4] | IC50 [5]
22 | > 100 µM | CCCCCCCOC(=O)/C=C/c1ccc(O)c(O)c1 | – | – | – | –
23 | > 100 µM | CCCOC(=O)/C=C/c1ccc(O)c(O)c1 | – | – | – | –
24 | > 100 µM | CCCCCCCCOC(=O)/C=C/c1ccc(O)c(O)c1 | – | – | – | –
25 | > 100 µM | CCC(C)OC(=O)/C=C/c1ccc(O)c(O)c1 (stereo not drawn) | – | – | – | –
26 | > 100 µM | CC(C)(C)OC(=O)/C=C/c1ccc(O)c(O)c1 | – | – | – | –
27 | > 100 µM | CCCCCCC(C)OC(=O)/C=C/c1ccc(O)c(O)c1 (stereo not drawn) | – | – | – | –
28 | > 100 µM | CCCCCCCCCCCCCCCCCCOC(=O)/C=C/c1ccc(O)c(O)c1 | – | – | – | –
29 | > 100 µM | O=C(/C=C/c1ccc(O)c(O)c1)Oc1ccccc1 | 5.9 µM | 75.9 µM | 56.6 µM | 44.3 µM
30 | > 100 µM | O=C(/C=C/c1ccc(O)c(O)c1)OC1CCCCC1 | 30.3 µM | 89.3 µM | 97.6 µM | 15.5 µM
31 | > 100 µM | CC(C)(COC(=O)/C=C/c1ccc(O)c(O)c1)[N+](=O)[O-] | – | – | – | –
32 | > 100 µM | CC(C)OC(=O)/C=C/c1ccc(O)c(O)c1 | – | – | – | –
33 | > 100 µM | C=CCOC(=O)/C=C/c1ccc(O)c(O)c1 | – | – | – | –
34 | > 100 µM | C#CCOC(=O)/C=C/c1ccc(O)c(O)c1 | – | – | – | –
35 | > 100 µM | O=C(/C=C/c1ccc(O)c(O)c1)OCc1ccccc1 [BENZYL CAFFEATE] | 14.1 µM | 27.3 µM | 48.1 µM | 17.4 µM
36 | > 100 µM | CCCCOC(=O)/C=C/c1ccc(O)c(O)c1 [BUTYL CAFFEATE] | – | – | – | –
37 | > 100 µM | O=C(/C=C/c1ccc(O)c(O)c1)OCCc1ccccc1 [CAFFEIC ACID PHENETHYL ESTER] | 26.7 µM | 83.6 µM | 44.6 µM | 5.5 µM
38 | > 100 µM | O=C(O)/C=C/c1ccc(O)c(O)c1 [CAFFEIC ACID] | – | – | – | –
39 | > 100 µM | CCOC(=O)/C=C/c1ccc(O)c(O)c1 [ETHYL CAFFEATE] | – | – | – | –
40 | > 100 µM | COC(=O)/C=C/c1ccc(O)c(O)c1 [METHYLCAFFEATE] | – | – | – | –
